According to ChEMBL document CHEMBL2150893, “Synthesis of β-ionone derived chalcones as potent antimicrobial agents” (2012):
Values after ≈ are worked out from the molar mass of the structure shown. Active and inactive are the calls of the source. The calls are words filed in the database; no cut-off is given here.

Tests used:
Salmonella typhi = experiment: Antibacterial activity against Salmonella typhi after 24 hrs by serial dilution method; format: functional, Salmonella enterica subsp. enterica serovar Typhi; conditions: Salmonella enterica
Method in brief: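 Serial tube dilution MIC in nutrient broth. Bacteria were grown until OD600 reached 0.4-0.6. Tubes held 5 ml broth plus 1 ml compound at 0.78, 1.56, 3.12, 6.25, 12.5, 25 or 50 µg/ml and were shaken at 180 rpm for 24 h. Initial medium OD was read at 600 nm.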

Escherichia coli = experiment: Antibacterial activity against Escherichia coli MTCC 82 after 24 hrs by serial dilution method; format: functional; conditions: MTCC 82, 24 h
Method in brief: (§1)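 Serial tube dilution MIC. Strains were grown in nutrient broth to an OD600 of 0.4-0.6. Compounds were tested at 0.78, 1.56, 3.12, 6.25, 12.5, 25 and 50 µg/ml, each in a separate tube containing 5 ml nutrient broth plus 1 ml compound solution. Tubes were incubated 24 h with shaking at 180 rpm. Growth was followed by optical density at 600 nm.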

Staphylococcus aureus = experiment: Antibacterial activity against Staphylococcus aureus MTCC 96 after 24 hrs by serial dilution method; format: functional; conditions: MTCC 96, 24 h; method in brief: as §1
Pseudomonas aeruginosa = experiment: Antibacterial activity against Pseudomonas aeruginosa MTCC 2642 after 24 hrs by serial dilution method; format: functional; conditions: MTCC 2642, 24 h; method in brief: as §1
Saccharomyces cerevisiae = experiment: Antifungal activity against Saccharomyces cerevisiae MTCC 172 after 24 hrs by serial dilution method; format: functional; conditions: MTCC 172, 24 h
Method in brief: (§2)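 Fungal MIC by serial tube dilution. Dilutions of test compounds (1.9–500 µg/ml) were made from stock solution. Each tube held 1 ml nutrient broth and received 20 µl of standard strain culture.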

Bacillus subtilis = experiment: Antibacterial activity against Bacillus subtilis MTCC 2451 after 24 hrs by serial dilution method; format: functional; conditions: MTCC 2451, 24 h; method in brief: as §1
[1] = Antifungal activity against Cryptococcus gastricus MTCC 1715 after 24 hrs by serial dilution method; format: functional; conditions: Goffeauzyma gastrica; method in brief: as §2
Aspergillus niger = experiment: Antifungal activity against Aspergillus niger MTCC 1344 after 24 hrs by serial dilution method; format: functional; conditions: MTCC 1344, 24 h; method in brief: as §2
Nannizzia gypsea = experiment: Antifungal activity against Microsporum gypseum MTCC 4490 after 24 hrs by serial dilution method; format: functional; conditions: MTCC 4490, 24 h; method in brief: as §2
Candida albicans = experiment: Antifungal activity against Candida albicans MTCC 3018 after 24 hrs by serial dilution method; format: functional; conditions: MTCC 3018, 24 h; method in brief: as §2
Klebsiella pneumoniae = experiment: Antibacterial activity against Klebsiella pneumoniae MTCC 530 after 24 hrs by serial dilution method; format: functional, organism-based

Structure (SMILES)	MIC (Salmonella typhi)	MIC (Escherichia coli)	MIC (Staphylococcus aureus)	MIC (Pseudomonas aeruginosa)	MIC (Saccharomyces cerevisiae)	MIC (Bacillus subtilis)	MIC [1]	MIC (Aspergillus niger)	MIC (Nannizzia gypsea)	MIC (Candida albicans)	Activity (Klebsiella pneumoniae)
COc1ccc(/C=C/C(=O)/C=C/C2=C(C)CCCC2(C)C)cc1	> 100 µg/mL	> 100 µg/mL	25 µg/mL (≈ 80.5 µM)	–	–	–	–	–	–	–	–
CC1=C(/C=C/C(=O)/C=C/c2ccc(Cl)cc2)C(C)(C)CCC1	> 100 µg/mL	3.12 µg/mL (≈ 9.91 µM)	25 µg/mL (≈ 79.4 µM)	12.5 µg/mL (≈ 39.7 µM)	12.5 µg/mL (≈ 39.7 µM)	6.25 µg/mL (≈ 19.9 µM)	> 100 µg/mL	> 100 µg/mL	> 100 µg/mL	> 100 µg/mL	inactive
O=C(O)c1cn(C2CC2)c2cc(N3CCNCC3)c(F)cc2c1=O [CIPROFLOXACIN]	–	0.9 µg/mL (≈ 2.72 µM)	1.2 µg/mL (≈ 3.62 µM)	1.8 µg/mL (≈ 5.43 µM)	–	0.75 µg/mL (≈ 2.26 µM)	–	–	–	–	–
CC1=C(/C=C/C(=O)/C=C/c2ccoc2)C(C)(C)CCC1	74 µg/mL (≈ 274 µM)	> 100 µg/mL	–	> 100 µg/mL	> 100 µg/mL	22.5 µg/mL (≈ 83.2 µM)	72.5 µg/mL (≈ 268 µM)	61.4 µg/mL (≈ 227 µM)	> 100 µg/mL	74 µg/mL (≈ 274 µM)	–
CC1=C(/C=C/C(=O)/C=C/c2cccnc2)C(C)(C)CCC1	> 100 µg/mL	12.5 µg/mL (≈ 44.4 µM)	6.25 µg/mL (≈ 22.2 µM)	12.5 µg/mL (≈ 44.4 µM)	10.5 µg/mL (≈ 37.3 µM)	6.25 µg/mL (≈ 22.2 µM)	> 100 µg/mL	3.9 µg/mL (≈ 13.9 µM)	> 100 µg/mL	35 µg/mL (≈ 124 µM)	inactive
COc1ccc(/C=C/C(=O)/C=C/C2=C(C)CCCC2(C)C)cc1OC	> 100 µg/mL	42 µg/mL (≈ 123 µM)	–	55.5 µg/mL (≈ 163 µM)	–	22.5 µg/mL (≈ 66.1 µM)	–	–	–	–	–
COC1=CC(=O)C[C@@H](C)[C@]12Oc1c(Cl)c(OC)cc(OC)c1C2=O [GRISEOFULVIN]	–	–	–	–	1.9 µg/mL (≈ 5.39 µM)	–	1.9 µg/mL (≈ 5.39 µM)	1.9 µg/mL (≈ 5.39 µM)	1.9 µg/mL (≈ 5.39 µM)	1.9 µg/mL (≈ 5.39 µM)	–
CC1=C(/C=C/C(=O)/C=C/c2ccccc2Br)C(C)(C)CCC1	–	–	25 µg/mL (≈ 69.6 µM)	> 100 µg/mL	3.9 µg/mL (≈ 10.9 µM)	40.2 µg/mL (≈ 112 µM)	> 100 µg/mL	7.6 µg/mL (≈ 21.2 µM)	> 100 µg/mL	31.2 µg/mL (≈ 86.8 µM)	–
CC1=C(/C=C/C(=O)/C=C/c2ccc(F)cc2)C(C)(C)CCC1	–	> 100 µg/mL	25.5 µg/mL (≈ 85.5 µM)	–	15.6 µg/mL (≈ 52.3 µM)	25 µg/mL (≈ 83.8 µM)	> 100 µg/mL	15.6 µg/mL (≈ 52.3 µM)	> 100 µg/mL	12.5 µg/mL (≈ 41.9 µM)	–
CC1=C(/C=C/C(=O)/C=C/c2ccc(C#N)cc2)C(C)(C)CCC1	> 100 µg/mL	37 µg/mL (≈ 121 µM)	42 µg/mL (≈ 138 µM)	–	> 100 µg/mL	> 100 µg/mL	> 100 µg/mL	52.4 µg/mL (≈ 172 µM)	90.5 µg/mL (≈ 296 µM)	80 µg/mL (≈ 262 µM)	–
CC1=C(/C=C/C(=O)/C=C/c2ccc(C)cc2)C(C)(C)CCC1	> 100 µg/mL	–	> 100 µg/mL	65 µg/mL (≈ 221 µM)	40.5 µg/mL (≈ 138 µM)	25 µg/mL (≈ 84.9 µM)	> 100 µg/mL	> 100 µg/mL	> 100 µg/mL	46 µg/mL (≈ 156 µM)	–
CC1=C(/C=C/C(=O)/C=C/c2cccc3ccccc23)C(C)(C)CCC1	–	55.5 µg/mL (≈ 168 µM)	25 µg/mL (≈ 75.6 µM)	–	> 100 µg/mL	25 µg/mL (≈ 75.6 µM)	> 100 µg/mL	55 µg/mL (≈ 166 µM)	98 µg/mL (≈ 297 µM)	71.5 µg/mL (≈ 216 µM)	–
CC1=C(/C=C/C(=O)/C=C/c2ccccc2F)C(C)(C)CCC1	> 100 µg/mL	> 100 µg/mL	> 100 µg/mL	–	11.4 µg/mL (≈ 38.2 µM)	–	> 100 µg/mL	9.9 µg/mL (≈ 33.2 µM)	> 100 µg/mL	44.5 µg/mL (≈ 149 µM)	–
CC1=C(/C=C/C(=O)/C=C/c2ccccc2[N+](=O)[O-])C(C)(C)CCC1	25 µg/mL (≈ 76.8 µM)	12.5 µg/mL (≈ 38.4 µM)	6.25 µg/mL (≈ 19.2 µM)	3.12 µg/mL (≈ 9.59 µM)	42.5 µg/mL (≈ 131 µM)	3.12 µg/mL (≈ 9.59 µM)	58.4 µg/mL (≈ 179 µM)	32.4 µg/mL (≈ 99.6 µM)	> 100 µg/mL	> 100 µg/mL	inactive
COc1cc(/C=C/C(=O)/C=C/C2=C(C)CCCC2(C)C)cc(OC)c1OC	45 µg/mL (≈ 121 µM)	–	19.5 µg/mL (≈ 52.6 µM)	22.5 µg/mL (≈ 60.7 µM)	–	> 100 µg/mL	–	–	–	–	inactive
CC1=C(/C=C/C(=O)/C=C/C=C/c2ccccc2)C(C)(C)CCC1	50 µg/mL (≈ 163 µM)	6.25 µg/mL (≈ 20.4 µM)	6.25 µg/mL (≈ 20.4 µM)	> 100 µg/mL	80 µg/mL (≈ 261 µM)	3.12 µg/mL (≈ 10.2 µM)	55.5 µg/mL (≈ 181 µM)	25 µg/mL (≈ 81.6 µM)	> 100 µg/mL	> 100 µg/mL	inactive
CC1=C(/C=C/C(=O)/C=C/c2ccccc2Cl)C(C)(C)CCC1	> 100 µg/mL	1.56 µg/mL (≈ 4.95 µM)	1.56 µg/mL (≈ 4.95 µM)	12.5 µg/mL (≈ 39.7 µM)	12.5 µg/mL (≈ 39.7 µM)	0.78 µg/mL (≈ 2.48 µM)	> 100 µg/mL	33.5 µg/mL (≈ 106 µM)	94 µg/mL (≈ 299 µM)	11.5 µg/mL (≈ 36.5 µM)	–
OC(Cn1cncn1)(Cn1cncn1)c1ccc(F)cc1F [FLUCONAZOLE]	–	–	–	–	1.9 µg/mL (≈ 6.2 µM)	–	31.2 µg/mL (≈ 102 µM)	1.9 µg/mL (≈ 6.2 µM)	1.9 µg/mL (≈ 6.2 µM)	3.9 µg/mL (≈ 12.7 µM)	–
CC1=C(/C=C/C(=O)/C=C/c2ccc([N+](=O)[O-])cc2)C(C)(C)CCC1	> 100 µg/mL	6.25 µg/mL (≈ 19.2 µM)	25 µg/mL (≈ 76.8 µM)	12.5 µg/mL (≈ 38.4 µM)	19.5 µg/mL (≈ 59.9 µM)	3.12 µg/mL (≈ 9.59 µM)	90.4 µg/mL (≈ 278 µM)	9.6 µg/mL (≈ 29.5 µM)	82 µg/mL (≈ 252 µM)	11.2 µg/mL (≈ 34.4 µM)	–
CC1=C(/C=C/C(=O)/C=C/c2ccc(Cl)c(Cl)c2)C(C)(C)CCC1	> 100 µg/mL	22 µg/mL (≈ 63 µM)	32.5 µg/mL (≈ 93 µM)	–	–	25 µg/mL (≈ 71.6 µM)	–	–	–	–	–
CC1(C)S[C@@H]2[C@H](NC(=O)[C@H](N)c3ccc(O)cc3)C(=O)N2[C@H]1C(=O)O [AMOXICILLIN]	0.9 µg/mL (≈ 2.46 µM)	0.12 µg/mL (≈ 0.328 µM)	0.5 µg/mL (≈ 1.37 µM)	1 µg/mL (≈ 2.74 µM)	–	0.5 µg/mL (≈ 1.37 µM)	–	–	–	–	–
CC1=C(/C=C/C(=O)/C=C/c2ccccc2C)C(C)(C)CCC1	55.5 µg/mL (≈ 188 µM)	30.5 µg/mL (≈ 104 µM)	> 100 µg/mL	–	96 µg/mL (≈ 326 µM)	25 µg/mL (≈ 84.9 µM)	> 100 µg/mL	> 100 µg/mL	> 100 µg/mL	72 µg/mL (≈ 245 µM)	inactive
COc1ccccc1/C=C/C=C/C(=O)/C=C/C1=C(C)CCCC1(C)C	> 100 µg/mL	> 100 µg/mL	> 100 µg/mL	32.5 µg/mL (≈ 96.6 µM)	34 µg/mL (≈ 101 µM)	25 µg/mL (≈ 74.3 µM)	19.5 µg/mL (≈ 58 µM)	80 µg/mL (≈ 238 µM)	71.5 µg/mL (≈ 212 µM)	> 100 µg/mL	–
CC1=C(/C=C/C(=O)/C=C/c2ccccc2)C(C)(C)CCC1	12.5 µg/mL (≈ 44.6 µM)	1.56 µg/mL (≈ 5.56 µM)	3.12 µg/mL (≈ 11.1 µM)	12.5 µg/mL (≈ 44.6 µM)	61.5 µg/mL (≈ 219 µM)	3.12 µg/mL (≈ 11.1 µM)	78 µg/mL (≈ 278 µM)	> 100 µg/mL	> 100 µg/mL	> 100 µg/mL	inactive
CC1=C(/C=C/C(=O)/C=C/c2ccc(Br)cc2)C(C)(C)CCC1	> 100 µg/mL	> 100 µg/mL	–	> 100 µg/mL	–	–	–	–	–	–	–
COc1ccccc1/C=C/C(=O)/C=C/C1=C(C)CCCC1(C)C	> 100 µg/mL	31.5 µg/mL (≈ 101 µM)	22.2 µg/mL (≈ 71.5 µM)	> 100 µg/mL	61.4 µg/mL (≈ 198 µM)	25 µg/mL (≈ 80.5 µM)	> 100 µg/mL	92.5 µg/mL (≈ 298 µM)	88.5 µg/mL (≈ 285 µM)	> 100 µg/mL	–
